Measured values collected from several papers.
Target: Phosphorylase b kinase gamma catalytic chain, liver/testis isoform (PHKG2, Homo sapiens, UniProt P15735)
Sequence (P15735 1-406, as in one of the studies): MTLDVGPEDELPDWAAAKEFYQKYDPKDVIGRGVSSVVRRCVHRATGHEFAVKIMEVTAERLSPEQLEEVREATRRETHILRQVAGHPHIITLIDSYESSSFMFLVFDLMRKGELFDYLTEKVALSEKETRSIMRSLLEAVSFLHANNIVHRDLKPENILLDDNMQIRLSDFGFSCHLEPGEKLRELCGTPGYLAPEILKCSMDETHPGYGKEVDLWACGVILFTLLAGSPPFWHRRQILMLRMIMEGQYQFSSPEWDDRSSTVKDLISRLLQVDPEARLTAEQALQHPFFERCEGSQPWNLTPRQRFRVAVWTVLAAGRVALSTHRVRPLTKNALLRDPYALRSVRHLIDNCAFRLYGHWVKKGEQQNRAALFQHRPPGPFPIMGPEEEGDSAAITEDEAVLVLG

| Compound | effect on | mode | method | cell line | concentration | quantity | result |
| --- | --- | --- | --- | --- | --- | --- | --- |
| COCCOc1nc(-c2ccc(Cl)nc2)nc2c1CN(C(=O)c1ncn3ccccc13)CC2 | cell-free assay | – | competition with immobilised ligand | – | 0.1 µM | remaining binding | 100% |
| CNc1cc(Oc2cc(C(=O)Nc3cc(N4CCN(C)CC4)cc(C(F)(F)F)c3)ccc2C)ncn1 | target engagement in cells | inhibitor | chemoproteomics | Huh-7 | 1 µM | inhibition | -18.1% |
| COc1cc2ncnc(Nc3ccc(Oc4ccccc4)c(C)c3C)c2cc1OC | enzyme activity | inhibitor | – | – | 1 µM | inhibition | 2% |
| CCN(CC)CCNC(=O)c1c(C)[nH]c(/C=C2\C(=O)Nc3ccc(F)cc32)c1C | enzyme activity | inhibitor | – | – | 10 µM | inhibition | 101% |
| Cc1cnc(NC2CCOCC2)nc1-n1cnc(C(=O)NC(CN)c2cc(F)cc(Cl)c2)c1 (stereo not drawn) | enzyme activity | inhibitor | radiometric | – | 1 µM | remaining activity | 97% |
| Oc1cccc(-c2nc(N3CCOCC3)c3oc4ncccc4c3n2)c1 | cell-free assay | – | – | – | 0.5 µM | remaining signal | 99.1% |
| CCCCN(CCCC)C(=O)CN1C[C@@H](c2cc(OC)c3c(c2)OCO3)[C@H](C(=O)O)[C@H]1CC(C)(C)CCC | cell-free assay | – | competition with immobilised ligand | – | 1 µM | remaining binding | 100% |
| Cc1ccc(C(=O)Nc2ccc(CN3CCN(C)CC3)c(C(F)(F)F)c2)cc1C#Cc1cnc2cccnn12 | enzyme activity | inhibitor | – | – | 23.5 nM | remaining activity | 100% |
| NS(=O)(=O)c1cc(NC(=O)C2(c3ccccc3Cl)CC2)ccc1Oc1cccc(Cl)c1 | cell-free assay | – | competition with immobilised ligand | – | 1 µM | remaining binding | 100% |
| O=C1Nc2ccc(Cl)cc2C1=Cc1cc(Cl)c(O)c(Cl)c1 | cell-free assay | – | – | – | 0.5 µM | remaining signal | 98.4% |
| COc1cccc2c(NCc3ccccc3)nc(-n3c(N)nc4ccccc43)nc12 | target engagement in cells | inhibitor | chemoproteomics | – | 20 mM | inhibition | 4.6% |
| CC(C)(C)c1nc(-c2cccc(NS(=O)(=O)c3c(F)cccc3F)c2F)c(-c2ccnc(N)n2)s1 | enzyme activity | inhibitor | radiometric | – | 1 µM | remaining activity | 88% |
| CNC(=O)c1cc(Oc2ccc(NC(=O)Nc3ccc(Cl)c(C(F)(F)F)c3)cc2)ccn1 | cell-free assay | – | – | – | 0.5 µM | remaining signal | 91.3% |
| CCC(=O)N[C@@H]1CC[C@H](C(=O)N(C)c2ccc(-c3nc4ccccc4o3)cc2)C1 | cell-free assay | – | competition with immobilised ligand | – | 1 µM | remaining binding | 100% |
| COc1ccc(COc2ccc(Cc3cnc(N)nc3N)cc2OC)cc1 | cell-free assay | – | – | – | 0.5 µM | remaining signal | 106% |
| O=C(Nc1cnn(-c2csc(C(=O)NC3COC3)c2)c1)Nc1ccccc1Cl | enzyme activity | inhibitor | – | – | 5 µM | remaining activity | 101% |
| CNCc1ccccc1-c1csc([C@H](C)Nc2nc(C)nc3cc(OC)c(OC)cc23)c1 | cell-free assay | – | competition with immobilised ligand | – | 1 µM | remaining binding | 100% |
| Cc1ccc(NC(=O)c2ccc(C)c(C(F)(F)F)c2)cc1C#Cc1nn(C2CCC(O)CC2)c2ncnc(N)c12 (stereo not drawn) | cell-free assay | – | – | – | 10 µM | remaining signal | 113% |
